Measured values taken from ChEMBL document CHEMBL5058577, “EUbOPEN Chemogenomics Library 2 (Multiplex)” (2022).

Tested on: Fibroblast
Assay: Multiplex assay against human fibroblast
Format: toxicity, cell-based
How it was run: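 Four dyes were applied at seeding to live cells: Hoechst33342, BioTracker Green Microtubule Cytoskeleton Dye, MitoTracker Red and Annexin V Alexa Fluor 680. Imaging after compound addition used a CQ1 microscope at 37°C and 5% CO2. CellPathfinder machine-learning gating then sorted cells into Hoechst high-intensity objects or normal cells, normal cells into healthy, pyknosed or fragmented nuclei, and pyknosed cells into mitotic or apoptotic, with tubulin, mitochondrial-mass and membrane-permeability phenotypes given as per cents of healthy-nucleus cells.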

[1] = 12 h, 1 µM, compound concentration 1 uM, replicate 1
[2] = 12 h, 1 µM, compound concentration 1 uM, replicate 2
[3] = 12 h, 10 µM, compound concentration 10 uM, replicate 1
[4] = 12 h, 10 µM, compound concentration 10 uM, replicate 2
[5] = 24 h, 1 µM, compound concentration 1 uM, replicate 1
[6] = 24 h, 1 µM, compound concentration 1 uM, replicate 2
[7] = 24 h, 10 µM, compound concentration 10 uM, replicate 1
[8] = 24 h, 10 µM, compound concentration 10 uM, replicate 2
[9] = 48 h, 1 µM, compound concentration 1 uM, replicate 1
[10] = 48 h, 1 µM, compound concentration 1 uM, replicate 2
[11] = 48 h, 10 µM, compound concentration 10 uM, replicate 1
[12] = 48 h, 10 µM, compound concentration 10 uM, replicate 2

## Cc1sc2c(c1C)C(c1ccc(Cl)cc1)=N[C@H](CC(=O)OC(C)(C)C)c1nnc(C)n1-2
[1]
  Population Apoptotic (%): 43%
  Population Fragmented Nuclei (%): 15%
  Population Healthy Nuclei (%): 62%
  Population Hoechst High Intensity Objects (%): 2%
  Population Membrane Permeable-Phenotype (%): 0%
  Population Mitochondria Different-Phenotype (%): 5%
  Population Mitotic Cells (%): 56%
  Population Normal (%): 97%
  Population Pyknosed Nuclei (%): 22%
  Population Tubulin-Different-Phenotype (%): 30%
  Total Cell Count: 180
[2]
  Population Apoptotic (%): 33%
  Population Fragmented Nuclei (%): 26%
  Population Healthy Nuclei (%): 51%
  Population Hoechst High Intensity Objects (%): 5%
  Population Membrane Permeable-Phenotype (%): 15%
  Population Mitochondria Different-Phenotype (%): 10%
  Population Mitotic Cells (%): 66%
  Population Normal (%): 94%
  Population Tubulin-Different-Phenotype (%): 46%
  Total Cell Count: 159
[3]
  Population Apoptotic (%): 43%
  Population Fragmented Nuclei (%): 19%
  Population Healthy Nuclei (%): 55%
  Population Hoechst High Intensity Objects (%): 7%
  Population Membrane Permeable-Phenotype (%): 0%
  Population Mitochondria Different-Phenotype (%): 15%
  Population Mitotic Cells (%): 56%
  Population Normal (%): 92%
  Population Pyknosed Nuclei (%): 25%
  Population Tubulin-Different-Phenotype (%): 90%
  Total Cell Count: 128
[4]
  Population Apoptotic (%): 51%
  Population Fragmented Nuclei (%): 30%
  Population Healthy Nuclei (%): 39%
  Population Hoechst High Intensity Objects (%): 5%
  Population Membrane Permeable-Phenotype (%): 4%
  Population Mitochondria Different-Phenotype (%): 20%
  Population Mitotic Cells (%): 48%
  Population Normal (%): 94%
  Population Pyknosed Nuclei (%): 29%
  Population Tubulin-Different-Phenotype (%): 95%
  Total Cell Count: 169
[5]
  Population Apoptotic (%): 82%
  Population Fragmented Nuclei (%): 17%
  Population Healthy Nuclei (%): 60%
  Population Hoechst High Intensity Objects (%): 2%
  Population Membrane Permeable-Phenotype (%): 0%
  Population Mitochondria Different-Phenotype (%): 2%
  Population Mitotic Cells (%): 17%
  Population Normal (%): 97%
  Population Pyknosed Nuclei (%): 21%
  Population Tubulin-Different-Phenotype (%): 29%
  Total Cell Count: 186
[6]
  Population Apoptotic (%): 46%
  Population Fragmented Nuclei (%): 29%
  Population Healthy Nuclei (%): 50%
  Population Hoechst High Intensity Objects (%): 6%
  Population Membrane Permeable-Phenotype (%): 11%
  Population Mitochondria Different-Phenotype (%): 5%
  Population Mitotic Cells (%): 53%
  Population Normal (%): 93%
  Population Pyknosed Nuclei (%): 20%
  Population Tubulin-Different-Phenotype (%): 51%
  Total Cell Count: 149
[7]
  Population Apoptotic (%): 75%
  Population Fragmented Nuclei (%): 16%
  Population Healthy Nuclei (%): 69%
  Population Hoechst High Intensity Objects (%): 8%
  Population Membrane Permeable-Phenotype (%): 2%
  Population Mitochondria Different-Phenotype (%): 19%
  Population Mitotic Cells (%): 25%
  Population Normal (%): 91%
  Population Pyknosed Nuclei (%): 14%
  Population Tubulin-Different-Phenotype (%): 76%
  Total Cell Count: 123
[8]
  Population Apoptotic (%): 51%
  Population Fragmented Nuclei (%): 26%
  Population Healthy Nuclei (%): 45%
  Population Hoechst High Intensity Objects (%): 4%
  Population Membrane Permeable-Phenotype (%): 4%
  Population Mitochondria Different-Phenotype (%): 26%
  Population Mitotic Cells (%): 48%
  Population Normal (%): 95%
  Population Pyknosed Nuclei (%): 27%
  Population Tubulin-Different-Phenotype (%): 87%
  Total Cell Count: 165
[9]
  Population Apoptotic (%): 63%
  Population Fragmented Nuclei (%): 19%
  Population Healthy Nuclei (%): 66%
  Population Hoechst High Intensity Objects (%): 5%
  Population Membrane Permeable-Phenotype (%): 0%
  Population Mitochondria Different-Phenotype (%): 2%
  Population Mitotic Cells (%): 36%
  Population Normal (%): 94%
  Population Pyknosed Nuclei (%): 13%
  Population Tubulin-Different-Phenotype (%): 28%
  Total Cell Count: 170
[10]
  Population Apoptotic (%): 53%
  Population Fragmented Nuclei (%): 29%
  Population Healthy Nuclei (%): 49%
  Population Membrane Permeable-Phenotype (%): 12%
  Population Mitochondria Different-Phenotype (%): 10%
  Population Mitotic Cells (%): 46%
  Population Normal (%): 95%
  Population Pyknosed Nuclei (%): 21%
  Population Tubulin-Different-Phenotype (%): 69%
  Total Cell Count: 140
[11]
  Population Apoptotic (%): 50%
  Population Fragmented Nuclei (%): 21%
  Population Healthy Nuclei (%): 66%
  Population Hoechst High Intensity Objects (%): 1%
  Population Membrane Permeable-Phenotype (%): 1%
  Population Mitochondria Different-Phenotype (%): 13%
  Population Mitotic Cells (%): 50%
  Population Normal (%): 98%
  Population Pyknosed Nuclei (%): 12%
  Population Tubulin-Different-Phenotype (%): 70%
  Total Cell Count: 134
[12]
  Population Apoptotic (%): 63%
  Population Fragmented Nuclei (%): 35%
  Population Healthy Nuclei (%): 51%
  Population Membrane Permeable-Phenotype (%): 4%
  Population Mitochondria Different-Phenotype (%): 9%
  Population Mitotic Cells (%): 36%
  Population Pyknosed Nuclei (%): 13%
  Population Tubulin-Different-Phenotype (%): 88%
  Total Cell Count: 170

## Nc1nc(-c2ccco2)c2cnn(Cc3ccccc3F)c2n1
[1]
  Population Apoptotic (%): 50%
  Population Fragmented Nuclei (%): 10%
  Population Healthy Nuclei (%): 78%
  Population Hoechst High Intensity Objects (%): 0%
  Population Membrane Permeable-Phenotype (%): 1%
  Population Mitochondria Different-Phenotype (%): 2%
  Population Mitotic Cells (%): 50%
  Population Normal (%): 99%
  Population Pyknosed Nuclei (%): 11%
  Population Tubulin-Different-Phenotype (%): 26%
  Total Cell Count: 189
[2]
  Population Apoptotic (%): 45%
  Population Fragmented Nuclei (%): 31%
  Population Healthy Nuclei (%): 50%
  Population Hoechst High Intensity Objects (%): 6%
  Population Membrane Permeable-Phenotype (%): 2%
  Population Mitochondria Different-Phenotype (%): 5%
  Population Mitotic Cells (%): 54%
  Population Normal (%): 93%
  Population Pyknosed Nuclei (%): 17%
  Population Tubulin-Different-Phenotype (%): 42%
  Total Cell Count: 144
[3]
  Population Apoptotic (%): 54%
  Population Fragmented Nuclei (%): 16%
  Population Healthy Nuclei (%): 61%
  Population Hoechst High Intensity Objects (%): 8%
  Population Membrane Permeable-Phenotype (%): 0%
  Population Mitochondria Different-Phenotype (%): 7%
  Population Mitotic Cells (%): 45%
  Population Normal (%): 91%
  Population Pyknosed Nuclei (%): 21%
  Population Tubulin-Different-Phenotype (%): 38%
  Total Cell Count: 123
[4]
  Population Apoptotic (%): 47%
  Population Fragmented Nuclei (%): 39%
  Population Healthy Nuclei (%): 44%
  Population Hoechst High Intensity Objects (%): 10%
  Population Membrane Permeable-Phenotype (%): 5%
  Population Mitochondria Different-Phenotype (%): 13%
  Population Mitotic Cells (%): 52%
  Population Normal (%): 89%
  Population Pyknosed Nuclei (%): 16%
  Population Tubulin-Different-Phenotype (%): 51%
  Total Cell Count: 147
[5]
  Population Apoptotic (%): 50%
  Population Fragmented Nuclei (%): 9%
  Population Healthy Nuclei (%): 82%
  Population Hoechst High Intensity Objects (%): 0%
  Population Membrane Permeable-Phenotype (%): 0%
  Population Mitochondria Different-Phenotype (%): 2%
  Population Mitotic Cells (%): 50%
  Population Normal (%): 100%
  Population Pyknosed Nuclei (%): 7%
  Population Tubulin-Different-Phenotype (%): 24%
  Total Cell Count: 180
[6]
  Population Apoptotic (%): 56%
  Population Fragmented Nuclei (%): 29%
  Population Healthy Nuclei (%): 53%
  Population Hoechst High Intensity Objects (%): 6%
  Population Membrane Permeable-Phenotype (%): 4%
  Population Mitochondria Different-Phenotype (%): 5%
  Population Mitotic Cells (%): 43%
  Population Normal (%): 93%
  Population Pyknosed Nuclei (%): 17%
  Population Tubulin-Different-Phenotype (%): 37%
  Total Cell Count: 139
[7]
  Population Apoptotic (%): 70%
  Population Fragmented Nuclei (%): 19%
  Population Healthy Nuclei (%): 66%
  Population Hoechst High Intensity Objects (%): 6%
  Population Membrane Permeable-Phenotype (%): 1%
  Population Mitochondria Different-Phenotype (%): 8%
  Population Mitotic Cells (%): 29%
  Population Normal (%): 93%
  Population Pyknosed Nuclei (%): 14%
  Population Tubulin-Different-Phenotype (%): 39%
  Total Cell Count: 127
[8]
  Population Apoptotic (%): 43%
  Population Fragmented Nuclei (%): 43%
  Population Healthy Nuclei (%): 44%
  Population Hoechst High Intensity Objects (%): 8%
  Population Membrane Permeable-Phenotype (%): 15%
  Population Mitochondria Different-Phenotype (%): 5%
  Population Mitotic Cells (%): 56%
  Population Normal (%): 91%
  Population Pyknosed Nuclei (%): 11%
  Population Tubulin-Different-Phenotype (%): 46%
  Total Cell Count: 147
[9]
  Population Apoptotic (%): 45%
  Population Fragmented Nuclei (%): 16%
  Population Healthy Nuclei (%): 77%
  Population Hoechst High Intensity Objects (%): 3%
  Population Membrane Permeable-Phenotype (%): 2%
  Population Mitochondria Different-Phenotype (%): 1%
  Population Mitotic Cells (%): 54%
  Population Normal (%): 96%
  Population Pyknosed Nuclei (%): 6%
  Population Tubulin-Different-Phenotype (%): 26%
  Total Cell Count: 182
[10]
  Population Apoptotic (%): 57%
  Population Fragmented Nuclei (%): 41%
  Population Healthy Nuclei (%): 48%
  Population Hoechst High Intensity Objects (%): 6%
  Population Membrane Permeable-Phenotype (%): 4%
  Population Mitochondria Different-Phenotype (%): 9%
  Population Mitotic Cells (%): 42%
  Population Normal (%): 93%
  Population Pyknosed Nuclei (%): 10%
  Population Tubulin-Different-Phenotype (%): 37%
  Total Cell Count: 147
[11]
  Population Apoptotic (%): 80%
  Population Fragmented Nuclei (%): 25%
  Population Healthy Nuclei (%): 65%
  Population Hoechst High Intensity Objects (%): 9%
  Population Membrane Permeable-Phenotype (%): 0%
  Population Mitochondria Different-Phenotype (%): 10%
  Population Mitotic Cells (%): 20%
  Population Normal (%): 90%
  Population Pyknosed Nuclei (%): 9%
  Population Tubulin-Different-Phenotype (%): 27%
  Total Cell Count: 115
[12]
  Population Apoptotic (%): 50%
  Population Fragmented Nuclei (%): 50%
  Population Healthy Nuclei (%): 38%
  Population Hoechst High Intensity Objects (%): 5%
  Population Membrane Permeable-Phenotype (%): 16%
  Population Mitotic Cells (%): 50%
  Population Normal (%): 94%
  Population Pyknosed Nuclei (%): 10%
  Population Tubulin-Different-Phenotype (%): 51%
  Total Cell Count: 155
